Series [1] can be described thus: Dissociation constant (pKa). Format: physicochemical. A digest of the protocol:
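Measured in water at 23 °C from UV absorbance versus pH, using a pH meter calibrated with pH 5, 7 and 9 buffers. pH was stepped with 6 N HCl or NaOH to give 7–15 readings spanning the expected pKa, at 2–4 wavelengths with flow stopped. Spectra at pH 3 and 10 checked for decomposition. Simplex curve fit gave the pKa, reported as mean ± SD across wavelengths.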

The species named for a further series is Rattus norvegicus. The series can be described thus: Tested for inhibition of NMDA-induced cyclic GMP increase in rat cerebellar slices. Format: functional.
In series [2] the target is Glutamate receptor ionotropic, kainate (Rattus norvegicus) (UniProt P22756+Q01812+P42260+P42264+Q63273). Nature of the series: Inhibition at Ionotropic glutamate receptor kainate was determined at a concentration of 200 uM in rat cerebellar slices.
Series [3] in a line: Potentiometric pKa(in 25 mL of water) of the compound. It counts as physicochemical.
Series [4] in a line: potentiometric pKa(in 25 mL of 1 M NaCl) of the compound. Format: physicochemical.

A value given as a limit tells only on which side of the number the result lay.

On to `O=S(=O)(Cc1ccccc1)c1nc[nH]n1`, for which the pKa – broadly, the pH at which an ionisable group is half protonated – in series [1] worked out at 6.23. In turn, `NC(CCCCCSc1ccccc1O)C(=O)O` (stereo not drawn) showed a pKa in series [1] of 9.35. Besides, 310 µM corresponded to half-maximal inhibition in the series filed under Rattus norvegicus (IC50).

In turn, `NC(CCCCCSc1cc(Cl)ccc1O)C(=O)O` (stereo not drawn) showed a pKa in series [1] of 8.55. Also, half-maximal inhibition in the series listed under Rattus norvegicus (IC50) required 220 µM. `[O-][S+](Cc1ccccc1)c1nc(O)n[nH]1` (stereo not drawn) displayed a pKa in series [1] of 5.2. Take `NC(CCCSc1ccccc1O)C(=O)O` (stereo not drawn): the half-inhibitory concentration (IC50) – broadly, the point on the concentration scale where inhibition reaches its midpoint – in the series filed under Rattus norvegicus is greater than 10000 µM. In series [1], `[O-][S+](Cc1ccccc1)c1nc[nH]n1` (stereo not drawn) gave a pKa of 7.38. Same read-out and setting: to `[O-][S+](Cc1ccccc1)c1ncc[nH]1` (stereo not drawn) belongs 9.8. For the compound `Nc1ccccc1SCCCCCC(N)C(=O)O` (stereo not drawn), in series [2], the inhibition (usually how much of the control response was suppressed) came out at 20%. In the series filed under Rattus norvegicus, this compound had an IC50 of 140 µM. Take `O=S(=O)(Cc1ccccc1)c1nc(O)n[nH]1`: the pKa in series [1] amounted to 4.79.

`N[C@H](CCCCSc1cc(Cl)ccc1O)C(=O)O`: the IC50 in the series listed under Rattus norvegicus is greater than 10000 µM.

In series [1], `Oc1n[nH]c(SCc2ccccc2)n1` yielded a pKa of 7.85. As for `[O-][S+](Cc1ccccc1)c1c[nH]nn1` (stereo not drawn), the pKa in series [1] amounted to 6.09. Consider `c1ccc(CSc2c[nH]nn2)cc1`, for which, in series [1], the pKa turned out to be 8.2. Regarding `O=S(=O)(Cc1ccccc1)c1ncc[nH]1`, the pKa in series [1] was 8.67.

Regarding `c1ccc(CSc2nc[nH]n2)cc1`, the pKa in series [1] is 9.5.

Take `NC(CCCCC[S+]([O-])c1ccccc1O)C(=O)O` (stereo not drawn): the IC50 in the series filed under Rattus norvegicus was greater than 10000 µM. In series [1], `c1ccc(CSc2ncc[nH]2)cc1` displayed a pKa of 11.6. In the series listed under Rattus norvegicus, `NC(CCCSc1cc(Cl)ccc1O)C(=O)O` (stereo not drawn) displayed an IC50 of 260 µM.

The compound `NC(CCCCCS(=O)(=O)c1ccccc1O)C(=O)O` (stereo not drawn) had a pKa in series [1] of 7.38. Moreover, the half-inhibitory concentration (IC50) in the series listed under Rattus norvegicus is greater than 10000 µM.

`O=S(=O)(Cc1ccccc1)c1c[nH]nn1` showed a pKa in series [1] of 5.15. For `NC(CCCCCP(=O)(O)O)C(=O)O` (stereo not drawn) [AP-7], the pKa in series [1] is 2.64; in series [3], 7.72; in series [4] it was 9.84. Moreover, in the series filed under Rattus norvegicus, 35 µM corresponded to half-maximal inhibition (IC50).

The record behind these values is ChEMBL document CHEMBL1125079, “A unified approach to systematic isosteric substitution for acidic groups and application to NMDA antagonists related to 2-amino-7-phosphonoheptanoate” (J Med Chem, 1990).
